Test results as given in ChEMBL document CHEMBL4334488 (J Med Chem, 2019).

Legend:
[1] = biological target: T1, Histamine H3 receptor (Homo sapiens, UniProt Q9Y5N1); experiment: Displacement of 3 nM [3H]Nalpha-methylhistamine from human H3R expressed in Sf9 cell membranes co-expressing Gia2 and beta1gamma2 by competition binding assay
How it was run: (§1)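 Competition binding on Sf9 membranes in 100 μL with 0.2% BSA. Membrane protein: 5−25 μg (H4R), 24−35 μg (H3R), 15 μg (H2R), 23 μg (H1R). Normalized total binding was plotted against log competitor. Two to four independent experiments, each in triplicate.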

[2] = biological target: T2, Histamine H4 receptor (Homo sapiens, UniProt Q9H3N8); experiment: Binding affinity to human H4R
T2 sequence (Q9H3N8 whole entry): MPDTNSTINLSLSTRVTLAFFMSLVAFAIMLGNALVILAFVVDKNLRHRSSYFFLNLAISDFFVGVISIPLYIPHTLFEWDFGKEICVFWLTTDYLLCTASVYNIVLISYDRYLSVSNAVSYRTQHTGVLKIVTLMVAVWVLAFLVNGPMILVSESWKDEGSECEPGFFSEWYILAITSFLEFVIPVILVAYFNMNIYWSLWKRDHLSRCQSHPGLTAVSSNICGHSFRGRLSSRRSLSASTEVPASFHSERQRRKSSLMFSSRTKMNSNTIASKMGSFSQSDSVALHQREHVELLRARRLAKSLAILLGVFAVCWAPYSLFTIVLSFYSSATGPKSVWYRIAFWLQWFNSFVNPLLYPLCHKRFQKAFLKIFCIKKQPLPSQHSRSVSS

[3] = biological target: T1, Histamine H3 receptor; experiment: Displacement of 2 nM [3H]UR-PI294 from human H3R expressed in Sf9 cell membranes co-expressing Gia2 and beta1gamma2 by competition binding assay
How it was run: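 Competition binding on Sf9 membranes in 100 μL with 0.2% BSA. Membrane protein: 5−25 μg (H4R), 24−35 μg (H3R), 15 μg (H2R), 23 μg (H1R). […] Normalized total binding was plotted against log competitor. Two to four independent experiments, each in triplicate.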

[4] = Chemical stability in PBS buffer at pH 7.4 at 200 uM at 23 degC measured over 24 hrs by RP-HPLC analysis; format: physicochemical; details: pH 7.4, 24 h
How it was run: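 Compounds diluted to 200 μM in PBS pH 7.4 from a 10 mM DMSO stock, incubated at 23 °C for 24 h, and analysed by RP-HPLC with detection at 220 nm.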

[5] = biological target: Histamine H1 receptor (Homo sapiens, UniProt P35367); experiment: Displacement of 5 nM [3H-pyrilamine from human H1R expressed in Sf9 cell membranes co-expressing RGS4 by competition binding assay; how it was run: as §1
Sequence of Histamine H1 receptor (P35367 whole entry, looked up): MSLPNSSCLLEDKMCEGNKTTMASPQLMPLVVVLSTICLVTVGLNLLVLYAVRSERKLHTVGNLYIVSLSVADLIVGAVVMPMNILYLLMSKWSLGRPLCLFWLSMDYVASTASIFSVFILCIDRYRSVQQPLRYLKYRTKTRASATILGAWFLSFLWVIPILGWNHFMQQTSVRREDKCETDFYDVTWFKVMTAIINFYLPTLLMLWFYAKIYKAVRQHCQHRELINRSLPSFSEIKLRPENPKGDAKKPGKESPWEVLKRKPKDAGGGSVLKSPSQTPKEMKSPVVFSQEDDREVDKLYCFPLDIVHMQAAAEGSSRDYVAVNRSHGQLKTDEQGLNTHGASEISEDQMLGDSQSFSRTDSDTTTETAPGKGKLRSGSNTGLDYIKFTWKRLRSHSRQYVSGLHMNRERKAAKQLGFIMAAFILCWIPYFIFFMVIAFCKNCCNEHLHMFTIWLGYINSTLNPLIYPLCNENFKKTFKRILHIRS

[6] = biological target: T2, Histamine H4 receptor; experiment: Agonist activity at human H4R by [35S]-GTPgammaS-binding assay; format: functional
[7] = biological target: T3, Histamine H4 receptor (Mus musculus, UniProt Q91ZY2); experiment: Agonist activity at mouse H4R by [35S]-GTPgammaS-binding assay; format: functional
T3 sequence (Q91ZY2 whole entry): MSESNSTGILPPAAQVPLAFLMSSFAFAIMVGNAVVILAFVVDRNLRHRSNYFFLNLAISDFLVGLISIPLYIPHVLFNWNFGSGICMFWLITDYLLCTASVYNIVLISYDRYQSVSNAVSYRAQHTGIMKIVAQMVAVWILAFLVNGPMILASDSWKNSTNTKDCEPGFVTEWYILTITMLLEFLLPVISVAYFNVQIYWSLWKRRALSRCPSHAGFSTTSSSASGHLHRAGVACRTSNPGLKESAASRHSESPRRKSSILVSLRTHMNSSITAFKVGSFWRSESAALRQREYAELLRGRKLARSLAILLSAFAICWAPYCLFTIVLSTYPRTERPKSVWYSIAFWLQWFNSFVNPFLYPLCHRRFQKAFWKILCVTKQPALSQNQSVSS

[8] = biological target: Histamine H4 receptor (Rattus norvegicus) (UniProt Q91ZY1)
Sequence of Histamine H4 receptor (Rattus norvegicus) (Q91ZY1 whole entry): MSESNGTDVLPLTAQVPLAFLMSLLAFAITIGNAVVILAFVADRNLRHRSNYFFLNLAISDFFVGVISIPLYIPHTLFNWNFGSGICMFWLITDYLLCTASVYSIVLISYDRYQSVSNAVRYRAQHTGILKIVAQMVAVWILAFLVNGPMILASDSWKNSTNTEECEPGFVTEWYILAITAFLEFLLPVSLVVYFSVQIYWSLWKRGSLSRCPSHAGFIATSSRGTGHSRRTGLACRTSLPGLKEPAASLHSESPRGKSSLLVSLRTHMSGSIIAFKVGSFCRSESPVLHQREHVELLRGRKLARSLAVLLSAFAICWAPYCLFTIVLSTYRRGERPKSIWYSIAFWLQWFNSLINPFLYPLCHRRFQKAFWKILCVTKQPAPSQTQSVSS

[9] = biological target: T2, Histamine H4 receptor
[10] = biological target: T4, Histamine H4 receptor (Mus musculus) (UniProt Q91ZY2)
T4 sequence (whole entry): T3 sequence (Q91ZY2 whole entry)

[11] = biological target: T2, Histamine H4 receptor; experiment: Displacement of 40 nM [3H]-histamine from human H4R expressed in Sf9 cell membranes co-expressing Gia2 and beta1gamma2 by competition binding assay; how it was run: as §1
[12] = Chemical stability in EtOH/H2O (70:30) at -20 degC measured over 11 months; format: physicochemical; details: 8035.5 h
How it was run: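 Radioligand stored in EtOH/H2O 70:30 at −20 °C. Radiochemical purity was checked by HPLC with UV and radiometric detection after spiking with the unlabeled compound, 4 days after synthesis and again after 11 months.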

[13] = biological target: Histamine H2 receptor (Homo sapiens, UniProt P25021); experiment: Displacement of 20 nM [3H]UR-DE257 from human H2R expressed in Sf9 cell membranes co-expressing GsalphaS by competition binding assay; how it was run: as §1
Sequence of Histamine H2 receptor (P25021 whole entry): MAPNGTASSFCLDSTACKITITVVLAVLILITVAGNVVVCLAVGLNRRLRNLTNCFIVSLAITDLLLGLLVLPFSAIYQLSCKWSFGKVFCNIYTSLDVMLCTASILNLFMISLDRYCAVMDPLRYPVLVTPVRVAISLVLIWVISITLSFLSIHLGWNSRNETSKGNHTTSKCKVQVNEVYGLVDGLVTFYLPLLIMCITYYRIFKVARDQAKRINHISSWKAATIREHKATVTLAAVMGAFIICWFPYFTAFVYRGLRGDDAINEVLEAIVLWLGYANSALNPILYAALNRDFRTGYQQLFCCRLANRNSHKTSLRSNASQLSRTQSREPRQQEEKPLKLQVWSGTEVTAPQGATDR

[14] = organism: Homo sapiens; experiment: Selectivity index, ratio of Ki for displacement of 2 nM [3H]UR-PI294 from human H3R expressed in Sf9 cell membranes co-expressing Gia2 and beta1gamma2 by competition binding assay to Ki for displacement of 40 nM [3H]-histamine from human H4R expressed in Sf9 cell membranes co-expressing Gia2 and beta1gamma2 by competition binding assay
[15] = organism: Homo sapiens; experiment: Selectivity index, ratio of Ki for [3H]UR-DE257 from human H2R expressed in Sf9 cell membranes co-expressing GsalphaS by competition binding assay to Ki for displacement of 40 nM [3H]-histamine from human H4R expressed in Sf9 cell membranes co-expressing Gia2 and beta1gamma2 by competition binding assay

T1 sequence (Q9Y5N1 whole entry): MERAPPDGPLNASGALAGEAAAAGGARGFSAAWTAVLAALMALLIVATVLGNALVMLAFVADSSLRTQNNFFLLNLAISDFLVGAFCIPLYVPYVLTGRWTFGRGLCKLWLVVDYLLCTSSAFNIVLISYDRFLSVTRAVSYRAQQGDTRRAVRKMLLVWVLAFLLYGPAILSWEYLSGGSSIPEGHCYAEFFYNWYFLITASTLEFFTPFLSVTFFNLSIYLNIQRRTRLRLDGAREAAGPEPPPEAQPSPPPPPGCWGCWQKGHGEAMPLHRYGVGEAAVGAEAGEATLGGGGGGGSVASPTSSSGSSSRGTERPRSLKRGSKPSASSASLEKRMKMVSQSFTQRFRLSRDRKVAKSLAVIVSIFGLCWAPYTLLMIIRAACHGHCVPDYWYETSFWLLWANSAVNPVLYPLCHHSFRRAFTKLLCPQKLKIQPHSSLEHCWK

SMILES	Ki [1] [nM]	Ki [3] [nM]	Ki [5] [nM]	further results
CC(C)(C)CNc1nccc(N2CC[C@@H](N)C2)n1	13.8	–	–	–
NC(=NCCc1ccc(I)cc1)SCCCc1cnc[nH]1 [IODOPHENPROPIT]	–	–	–	Ki [2]: 12.6 nM
CCC(=O)N[C@@H]1CCN(c2ccnc(NCC(C)(C)C)n2)C1	3020	3020	–	–
CC(C)(C)CNc1nccc(N2CC[C@@H](NC(=N)N)C2)n1.O=C(O)C(F)(F)F.O=C(O)C(F)(F)F	1120	–	> 10000	Stability [4]: Stable
CC(C)(C)CNc1nccc(NCCN)n1	692	–	> 1000	–
NC(=NCc1ccc(Cl)cc1)SCCCc1cnc[nH]1 [CLOBENPROPIT]	–	–	–	EC50 [6]: 22.4 nM; EC50 [7]: 851 nM
CC(C)(C)CNc1nccc(N2CCCN(C(=N)N)CC2)n1	> 10000	–	–	–
N=C(NCc1ccc(Cl)cc1)SCCCc1c[nH]cn1	–	–	–	pKb [8]: 6.28
CC(C)(C)CNc1nccc(NC2CCNC2)n1 (stereo not given)	204	204	> 10000	–
CN1CCCN(c2ccnc(NCC(C)(C)C)n2)CC1.O=C(O)C(F)(F)F.O=C(O)C(F)(F)F	2400	–	> 10000	Stability [4]: Stable
CC(C)(C)CNc1nccc(N2CCCNCC2)n1	–	537	–	–
CC(C)(C)CNc1nccc(N2CCc3nc[nH]c3C2)n1.O=C(O)C(F)(F)F.O=C(O)C(F)(F)F	3.31	–	–	Stability [4]: Stable
CC(C)(C)CNc1nccc(N2CCN(C(=N)N)CC2)n1	6030	–	> 1000	–
S=C(NC1CCCCC1)N1CCC(c2cnc[nH]2)CC1	–	–	–	pKb [9]: 6.83; pKb [10]: 7.12; pKb [8]: 6.44
CC(C)(C)CNc1nccc(NCCc2c[nH]cn2)n1	–	9.55	–	Ki [11]: 204 nM
O=C(O)C(F)(F)F.O=C(O)C(F)(F)F.[3H]C([3H])([3H])N(C)[C@@H]1CCN(c2ccnc(NCC(C)(C)C)n2)C1	–	–	–	Stability [12]: Stable
CC(C)(C)CNc1nccc(NCCCN)n1	5620	5620	> 10000	–
CC(C)(C)CNc1nccc(NCCCc2c[nH]cn2)n1	–	9.33	–	–
CN1CCN(c2ccnc(NCC(C)(C)C)n2)CC1	5500	–	–	–
Cc1[nH]cnc1CSCCNc1ccnc(NCC(C)(C)C)n1	> 10000	–	> 1000	–
CN[C@@H]1CCN(c2ccnc(NCC(C)(C)C)n2)C1	27.5	27.5	–	–
CN(C)[C@@H]1CCN(c2ccnc(NCC(C)(C)C)n2)C1.O=C(O)C(F)(F)F.O=C(O)C(F)(F)F	–	–	> 10000	Stability [4]: Stable
CC(C)(C)CNc1nccc(N2CCNCC2)n1	> 10000	–	–	–
CC(C)(C)CNc1nccc(N2CCN(CCN)CC2)n1	> 10000	–	–	–
CC(C)(C)CNc1nccc(NC2CCNCC2)n1	3470	3470	> 10000	Ki [11]: 1910 nM; Ki [13]: > 10000 nM; Ratio Ki [14]: 1.6; Ratio Ki [15]: > 4.7
